Assay outcomes: PubChem BioAssay, several laboratories
Sampled rows, rich in hits. Any-hit rate of the full collection: about 2.2%.
HKDC1 inh: HKDC1 (human) hexokinase inhibition; Q2TB90; recombinant HKDC1, G6PDH/diaphorase resazurin coupled fluorescence; inhibition, % at 20 µM; 340,000 compounds, 0.16% hits;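 active = inhibition above about 35% when tested at 20 µM, limit read from the data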;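 also: plate controls were DMSO wells with enzyme for no effect and DMSO wells lacking enzyme for full effect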
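Material: recombinant HKDC1 hexokinase; Amount: HKDC1 at 5 µg/mL; Medium: Tris pH 8.0 buffer with MgCl2, Tween-20, BSA, BME; Schedule: 90 min reaction incubation at room temperature, dark; Technique: coupled resazurin fluorescence, excitation 525 nm, emission 613 nm.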
ABHD5-PLIN5 inh: ABHD5-PLIN5 protein interaction inhibition; Split G. princeps luciferase complementation, luminescence, 4 h; inhibition, % at 4 µM; 360,000 compounds, 0.78% hits; Q00G26+Q8WTS1; AID 602281;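 active = inhibition above the mean inhibition across every tested compound plus 3 SD, cut at about 22% in these data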;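 also: 0% = DMSO only wells and the 100% control is not disclosed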
Target sequence (Q00G26 whole entry, looked up): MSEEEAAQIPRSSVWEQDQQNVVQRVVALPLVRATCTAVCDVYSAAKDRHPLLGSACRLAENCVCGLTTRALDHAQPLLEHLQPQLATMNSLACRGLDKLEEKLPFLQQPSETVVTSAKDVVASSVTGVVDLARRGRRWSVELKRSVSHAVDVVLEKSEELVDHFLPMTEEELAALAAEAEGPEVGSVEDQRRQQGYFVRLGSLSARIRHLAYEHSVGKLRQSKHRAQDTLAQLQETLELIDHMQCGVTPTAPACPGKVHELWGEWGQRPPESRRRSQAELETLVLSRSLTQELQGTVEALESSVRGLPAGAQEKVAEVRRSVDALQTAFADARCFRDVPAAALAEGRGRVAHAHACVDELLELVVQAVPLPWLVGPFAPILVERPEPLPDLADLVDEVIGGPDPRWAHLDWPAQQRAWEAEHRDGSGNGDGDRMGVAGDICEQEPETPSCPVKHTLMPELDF
Target sequence (Q8WTS1 whole entry, looked up): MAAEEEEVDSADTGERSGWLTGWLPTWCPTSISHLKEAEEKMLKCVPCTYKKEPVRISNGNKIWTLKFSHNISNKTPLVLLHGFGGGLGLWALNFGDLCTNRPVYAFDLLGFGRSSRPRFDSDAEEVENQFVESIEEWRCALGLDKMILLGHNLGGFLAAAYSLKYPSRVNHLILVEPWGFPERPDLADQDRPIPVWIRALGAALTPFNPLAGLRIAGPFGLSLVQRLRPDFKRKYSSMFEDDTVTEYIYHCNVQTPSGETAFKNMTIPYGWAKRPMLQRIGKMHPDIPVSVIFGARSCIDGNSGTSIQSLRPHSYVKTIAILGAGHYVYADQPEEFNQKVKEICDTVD
Granule exo inh: blocks lytic granule exocytosis; 360,000 compounds, 0.66% hits; TALL-104 LAMP-1 surface exposure, flow cytometry; cells stimulated with thapsigargin and PMA; inhibition, % at 10 µM;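 active = inhibition above about 55%, limit read from the data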
PfG6PD inh: PfG6PD (Plasmodium falciparum) enzyme inhibition | PfGluPho enzyme, NADPH resazurin-diaphorase fluorescence | inhibition, % at 20 µM | 350,000 compounds, 0.78% hits | AID 504690;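 active = inhibition reaching at least a set limit at 20 µM in the primary screen, cut at about 59% in these data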;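 also: 0% = DMSO wells with substrate and 100% = DMSO wells lacking glucose-6-phosphate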
ABHD5 PLIN5 conf: confirmation of human ABHD5-PLIN5 interaction inhibitors | 2,200 compounds, 67% hits | inhibition, % at 4 µM | biochemical ABHD5-PLIN5 interaction, luminescence | shares compounds with ABHD5-PLIN5 inh; in the data active = inhibition above about 23%;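 also: 0% = DMSO vehicle wells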
HNF4 split-luc: HNF4 split-luciferase signal hit, counter-screen. inhibition, % at 4 µM. 2,200 compounds, 77% hits. AID 651674. HNF4 dimerization, luminescence, biochemical. shares compounds with ABHD5-PLIN5 inh;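 active = mean inhibition across replicate wells exceeding the computed hit threshold, cut at about 13% in these data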;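 also: light from luciferase halves that rejoin when HNF4 fusion proteins dimerize; 0% = DMSO only wells and the 100% control is not given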
* marks the source's active call; other numbers are inactive results; . = no result shown.

SMILES	HKDC1 inh	ABHD5-PLIN5 inh	Granule exo inh	PfG6PD inh	ABHD5 PLIN5 conf	HNF4 split-luc
CCN1CCN(Cc2ccc(NC(=O)c3cc(NC(=O)c4cc(C)on4)cc(OC)c3)cc2C(F)(F)F)CC1	4	8	24	18	.	.
COc1ccc(CCNC(=O)c2cccc(S(=O)(=O)N3CCOCC3)c2)cc1OC	0	27*	-3	3	4	10
O=c1[nH]c(C2CCN(S(=O)(=O)c3ccc(F)cc3)CC2)nc2c1nnn2Cc1ccc2c(c1)OCCO2	5	29*	-11	-43	35*	8
Cc1c(CN2CCC(CO)(Cc3cccc(C(F)(F)F)c3)CC2)c2ccccc2n1C	16	28*	23	-11	19	7
Cc1cc(C)nc(NC(=O)/C=C/c2ccccc2Cl)n1	-3	1	-8	1	.	.
CC(=O)N(c1ccc(C)cc1)c1nc(C)cc(C)c1C#N	-6	-5	-2	-6	.	.
c1coc(C2=NC(c3ccco3)C(c3ccco3)N2)c1 (stereo not given)	-3	8	-3	-2	.	.
CC(C)c1nnc(NC(=O)CCS(=O)(=O)c2nc(-c3cccs3)cc(C(F)(F)F)n2)s1	4	37*	24	1	76*	89*
Cc1nnc(NC(=O)c2nc(S(=O)(=O)Cc3ccccc3)ncc2Cl)s1	3	34*	4	4	71*	51*
CC(Sc1nnc(N)s1)C(=O)NC1CCCCC1C (stereo not given)	-6	-5	0	-19	.	.
CS(=O)(=O)N(CC(=O)NC1CC2CCC1C2)c1ccc(Oc2ccccc2)cc1 (stereo not given)	-4	-4	0	-9	.	.
O=[N+]([O-])c1ccc(/C=N/Nc2ccnc3cc(Cl)ccc23)o1	10	4	55	-13	.	.
CCCN1CCN(CC(=O)NCC(=O)Nc2cccc(C)c2C)CC1	6	-4	-3	-5	.	.
COc1ccc(C(C(=O)Nc2c(C)cccc2C)n2c(=O)c(-c3ccco3)nc3ccccc32)cc1 (stereo not given)	.	81*	-1	.	98*	48*
Cc1cc(O)c(CN(C)C)c2c1C(=O)/C(=C/c1ccco1)O2	3	12	-8	17	.	.
CCOC(=O)c1cnc2c(C)cccc2c1NCc1ccco1	-1	24*	-3	22	4	8
COC(=O)c1cn(Cc2ccccn2)c(=O)c2ccccc12	-3	1	-3	-5	.	.
COc1cc(N2C(=O)C=CC2=O)c(OC)cc1Cl	-6	39*	-2	72*	44*	104*
CC(=O)N1CCC2(CC1)CC(=O)c1cc(Cl)ccc1O2	-4	3	0	0	.	.
CC(C)CCN1NC2(CCCC(C)C2)NC1=S (stereo not given)	-6	-8	-7	8	.	.
CC1(C)CC(=O)C(C(C2=C(O)CC(C)(C)CC2=O)c2ccc(Br)s2)C(=O)C1 (stereo not given)	-7	67*	12	47	91*	97*
CN(Cc1ccc(Cl)cc1)C(=O)c1ccc2ccccc2n1	0	-4	4	-18	.	.
N=c1n(Cc2ccccc2)c2ccccc2n1CC(O)c1ccco1 (stereo not given)	-8	23*	-4	-6	8	15*
CCOC(=O)N1CCN(Cc2c(O)ccc3ccccc23)CC1	13	27*	6	-15	51*	89*
O=c1cc(-c2ccc(O)cc2)oc2c(O)c(O)c(O)c(O)c12	2	34*	2	-18	-6	14*
SMILES	HKDC1 inh	ABHD5-PLIN5 inh	Granule exo inh	PfG6PD inh	ABHD5 PLIN5 conf	HNF4 split-luc
O=C1/C(=C/c2c[nH]c3ccccc23)CCC/C1=C\c1c[nH]c2ccccc12	-11	30*	6	28	29*	58*
CC(C)(C)OC(=O)C[C@@H]1C/C=C\C[C@@H](CC(=O)N(CCO)Cc2ccccc2)C(=O)NC[C@@H](c2ccccc2)OC1=O	-4	-2	-8	-4	.	.
Cc1ccc(C(=O)CC(C(=O)O)n2cnc([N+](=O)[O-])n2)cc1 (stereo not given)	-5	55*	30	17	29*	58*
CCN1CCN(Cc2c(O)ccc3c2O/C(=C\C=C\c2ccccc2)C3=O)CC1	4	34*	24	17	23*	19*
Cc1cc(C)c2nc(-c3ccccn3)cc(C(=O)NCc3ccco3)c2c1	2	45*	-1	5	21	26*
O=C(c1ccccc1Cl)N1CCC(n2cccc2)CC1	-1	-3	17	-4	.	.
Cc1[nH]n(-c2ccc([N+](=O)[O-])cc2)c(=O)c1C=NCCc1c[nH]c2ccccc12	-9	1	28	17	.	.
CCOC(=O)CC(S(=O)(=O)c1ccccc1)S(=O)(=O)c1ccccc1	.	52*	33	11	38*	89*
CC(C)N1C/C(=C/c2ccsc2)C(=O)/C(=C/c2ccsc2)C1	7	28*	1	5	85*	78*
COc1cccc(CNc2nc3cc(-c4ccc(C(=O)N5CCN(C)CC5)cc4)sc3c(=O)n2C)c1	.	24*	30	.	6	11
CC(C)(C)NC(=S)NC(C)(C)C	-3	2	0	8	.	.
CCN1CCN(CCNC(=O)c2ccc3c(c2)N(Cc2ccc(F)cc2)C(=O)/C(=C/c2ccccc2)S3)CC1	20	24*	39	4	17	4
O=C(NC1CCCCC1)C(c1cccc2ccccc12)n1c(=O)c(-c2ccco2)nc2ccccc21 (stereo not given)	.	87*	4	.	85*	9
CCOC(=O)CSc1nc2c(c(=O)[nH]c(=O)n2C)n1CCc1ccccc1	-5	-2	-2	27	.	.
COc1ccc(C(CNC(=O)C(C)Oc2ccc(Br)cc2)N2CCCCC2)cc1 (stereo not given)	-2	3	-5	14	.	.
CC(NC(=O)c1ccc(S(=O)(=O)Nc2ccccc2Cl)cc1)c1ccncc1 (stereo not given)	-4	1	0	-9	.	.
COc1cc(/C=C/C(=O)c2ccccc2O)cc(OC)c1OC	2	52*	1	1	90*	84*
COc1ccc(/C=C2\CCC/C(=C\c3ccc(OC)c(OC)c3OC)C2=O)c(OC)c1OC	8	38*	-11	12	10	16*
CN(C)CCC1(C2=CCCC2)CC/C(=C/c2ccc(Cl)cc2)C1=O (stereo not given)	16	32*	17	-4	39*	21*
Cc1ccc(CN2C(=O)C(=O)c3cc(C)ccc32)cc1	14	30*	0	-5	25*	43*
COCc1cc(S(=O)c2ccc(Cl)cc2)nc(C)n1 (stereo not given)	8	-6	1	10	.	.
CC[C@@H]1Cc2[nH][nH]c(=O)c2[C@H](c2ccc(Cl)cc2)O1	.	-3	-3	.	.	.
COC(=O)C[C@H]1CC[C@H](NC(=O)c2cccc(F)c2)[C@@H](CO)O1	.	-7	-4	.	.	.
O=C(Nc1nc2ccccc2s1)c1cc(-c2ccco2)nc2ccccc12	6	27*	-5	-22	22*	14*
O=C(Cn1nc(CNc2ccc(Cl)cc2)[n+]2c1CCCCC2)c1ccc(Br)cc1	-10	30*	6	-5	18	-2
